HIF act: HIF pathway transcriptional activators, primary screen, cell-based, U2OS HRE-luciferase, luminescence; U2OS HRE-luciferase reporter; normalized: DMSO 0%, desferrioxamine 100%; activation, % at 7.5 µM (by protocol); AID 1910, 2009; 0.32% of 300,000 active;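 active = mean activation of at least 10% of the iron chelator positive control signal, with at least half of replicates also reaching 10%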
Neddyl block: inhibitors of cullin neddylation, primary screen, biochemical, TR-FRET, uHTS, NAE and Ubc12; NEDD8-conjugating enzyme Ubc12 (Homo sapiens) + NEDD8-activating enzyme E1 regulatory …; inhibition, % at 25 µM; 0.58% of 360,000 active; AID 651699, 2012; in the data active = inhibition above about 36%
proCasp3 act: activators of human procaspase-3 D3A mutant, primary screen, biochemical, absorbance, PC-3 D3A mutant, single concentration; activation, % at 8.5 µM; Caspase-3 (Homo sapiens), P42574; 0.11% of 330,000 active; recombinant procaspase-3 D3A, Ac-DEVD-pNA absorbance 405 nm; AID 463141, 2010;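 active = activation above the mean of all tested compounds plus 3 SD, cut at about 21% in these data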
Target sequence (P42574 whole entry D9A/D28A/D175A): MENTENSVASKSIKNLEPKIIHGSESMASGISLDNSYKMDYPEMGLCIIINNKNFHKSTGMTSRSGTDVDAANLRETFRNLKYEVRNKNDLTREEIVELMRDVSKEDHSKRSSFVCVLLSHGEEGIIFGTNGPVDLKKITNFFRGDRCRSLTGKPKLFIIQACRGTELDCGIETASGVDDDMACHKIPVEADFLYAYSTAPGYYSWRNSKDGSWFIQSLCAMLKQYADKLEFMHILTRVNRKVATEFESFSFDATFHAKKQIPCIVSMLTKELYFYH
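material = Procaspase-3 D3A mutant | probe or stimulus = Ac-DEVD-pNA | compound = single dose, 8.5 µM nominal compound, 0.8% DMSO | timing = 1 h preincubation, 2 h reaction | measured by = 405 nm absorbance of p-nitroaniline, reads at 0 and 120 min | benchmarks = DMSO-only low control, 5 µM PC-3 D3A high control | repeats = singlicate, each compound tested once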
Calb FLC: C. albicans growth inhibition with fluconazole, primary screen, CaCi-2 strain, Alamar Blue fluorescence; C. albicans CaCi-2 (fluconazole-resistant clinical isolate) + fluconazole, 48 h; growth inhibition, % (test concentration not listed); 0.57% of 300,000 active;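 active = growth inhibition above about 58% in most replicates, limit read from the data, passing the limit was not always enough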;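 also: all wells also contain fluconazole at 8 µg/ml as a sub-toxic cotreatment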
proCasp7 act: procaspase-7 activators, primary screen, counter-screen for procaspase-3 activator project, biochemical, absorbance, HTS, human; 0.093% of 330,000 active; activation, % at 8.5 µM; Caspase-7 (Homo sapiens), P55210; recombinant procaspase-7, Ac-DEVD-pNA absorbance 405 nm; D23A/D198A/D206A triple mutant, cannot self-cleave; scale: DMSO 0, 5 µM enzyme 100;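 active = percent activation above the screen-wide mean plus 3 SD, cut at about 25% in these data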
Target sequence (P55210 whole entry D23A/D198A/D206A): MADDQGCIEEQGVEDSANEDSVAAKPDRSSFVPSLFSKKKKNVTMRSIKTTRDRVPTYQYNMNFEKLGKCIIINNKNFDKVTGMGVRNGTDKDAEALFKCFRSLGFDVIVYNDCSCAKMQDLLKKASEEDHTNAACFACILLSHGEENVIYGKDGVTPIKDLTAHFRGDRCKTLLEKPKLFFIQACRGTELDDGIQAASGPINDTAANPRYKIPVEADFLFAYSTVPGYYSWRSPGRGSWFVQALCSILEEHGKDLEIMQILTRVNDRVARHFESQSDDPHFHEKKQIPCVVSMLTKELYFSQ
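signal = Epi-absorbance of released pNA at 405 nm, two timepoints | assay system = Uncleavable procaspase-7 mutant enzyme | reagent = Ac-DEVD-pNA substrate, 400 µM as added | times = 1 h enzyme–compound preincubation and 2 h substrate reaction, both 25 °C | benchmarks = low DMSO alone, high DMSO plus 5 µM PC-7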
GAA850 FXN act: FXN promoter activators, primary screen, cell-based, luciferase luminescence, HEK293 lucGAA850 | HEK293 lucGAA850 FXN promoter luciferase reporter, 24 h; percent of 10 µM SAHA response | activation, % at 6 µM | 0.56% of 360,000 active;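 active = activation above the average of all compounds screened plus 3 SD, cutoff fixed separately per campaign, cut at about 7.5% in these data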
procasp7 triplic: procaspase-7 activators, counter-screen for procaspase-3 activator project, biochemical, absorbance, triplicate, human; shares compounds with proCasp3 act; 210 tested, under 10 active; recombinant procaspase-7, Ac-DEVD-pNA absorbance; asp23/198/206-to-Ala mutant, cannot self-cleave; activation, % at 8.5 µM;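 active = mean activation above a set limit taken from an earlier procaspase-7 screen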
proCasp3 confirm: activators of human procaspase-3 D3A mutant, confirmation, biochemical, absorbance, PC-3 D3A mutant, triplicate | shares compounds with proCasp3 act | recombinant PC-3 D3A, Ac-DEVD-pNA absorbance 405 nm; 100% is higher-enzyme control | activation, % at 8.5 µM | 10% of 210 active;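 active = mean activation above a set limit carried over from the earlier primary screen, cut at about 22% in these data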
Large screens that a line does not name were inactive (follow-up assays come after a bar, where shown). Compounds with a hit are over-represented: about 1.9% of the library has one in this group of screens.

CCOC(=O)c1[nH]c2ccc(OC)cc2c1NC(=O)c1ccc2c(c1)OCO2	none
OC[C@@H]1[C@@H](c2ccc(Cl)cc2)C(c2ccc(F)cc2)=NN1c1ccccc1	proCasp3 act 24 (not shown: HIF act, Neddyl block, Calb FLC) | procasp7 triplic inactive | proCasp3 confirm inactive
COc1ccc(N2CCN(C(=O)CC34CC5CC(CC(C5)C3)C4)CC2)c([N+](=O)[O-])c1	proCasp3 act 22 | procasp7 triplic inactive | proCasp3 confirm inactive
O=C1OCCN1C(=O)[C@H]1[C@H](c2ccc(Cl)cc2)C(c2ccccc2)=NN1c1ccc(Br)cc1	proCasp3 act 28 (not shown: HIF act, Neddyl block, Calb FLC) | procasp7 triplic inactive | proCasp3 confirm inactive
Cc1cccc(C2=NN(c3ccc(Br)cc3)[C@@H](C(=O)N3CCOC3=O)[C@@H]2c2ccc(Cl)cc2)c1	proCasp3 act 23 (not shown: HIF act, Neddyl block, Calb FLC) | procasp7 triplic inactive | proCasp3 confirm inactive
O=Cc1cc(N=Nc2cccc(C(=O)O)c2)ccc1O	none
O=C(NCc1cccs1)C1CCC(=O)N(Cc2cccc(C(F)(F)F)c2)C1 (stereo not drawn)	proCasp3 act 42 | procasp7 triplic inactive | proCasp3 confirm inactive
CC(=O)c1cccc(NS(=O)(=O)c2ccc(N/C=C\C(=O)c3ccc(C)cc3)cc2)c1	proCasp3 act 38 | procasp7 triplic inactive | proCasp3 confirm inactive
COc1cc(CCNC2=CC(=O)c3ncccc3C2=O)ccc1O	none (no result: HIF act, proCasp3 act, Calb FLC, proCasp7 act)
COc1cc(C2C(C#N)=C(N)OC3=C2C(=O)CC(C)(C)C3)cc2c1OCO2 (stereo not drawn)	none
CCN1C(=O)[C@H]2[C@H]3CN=C(SCC4CC4)N3[C@@](Cc3ccccc3)(C(=O)OC)[C@H]2C1=O	none (no result: HIF act, Calb FLC)
Cc1cc(-c2ccc(S(=O)(=O)NCc3ccc(Cl)cc3)cc2)on1	none (no result: HIF act, proCasp3 act, Calb FLC, proCasp7 act)
Cc1c(CCC(=O)NCCCN2CCCC2=O)c(=O)oc2cc(O)ccc12	proCasp3 act 26 (not shown: Neddyl block) | procasp7 triplic inactive | proCasp3 confirm inactive
COc1ccc(NC(=O)CSc2nc3ccccc3nc2N2CCCC2)cc1Cl	proCasp3 act 30 | procasp7 triplic inactive | proCasp3 confirm inactive
Cn1cnc2c(ncn2C2OC(CO)C(O)C2O)c1=S (stereo not drawn)	none (no result: HIF act, proCasp3 act, Calb FLC, proCasp7 act)
O=C(OCn1ncc(Br)c(Br)c1=O)c1ccccc1Cl	none
COC(=O)Cn1c(=NC(=O)c2cc(-c3cccs3)nc3ccccc23)sc2cc(S(N)(=O)=O)ccc21	proCasp3 act 78 | procasp7 triplic inactive | proCasp3 confirm inactive
O=C(/C=C/c1cccs1)Nc1ccc(N2CCOCC2)c(S(=O)(=O)Nc2ccccc2Cl)c1	none
CC(CCc1ccccn1)(CCc1ccccn1)C(=O)c1ccccc1	none (no result: HIF act, proCasp3 act, Calb FLC, proCasp7 act)
COC(=O)[C@]1(Cc2ccccc2)N[C@H](CN(C)S(=O)(=O)c2ccc(-c3ccccc3)cc2)[C@@H]2C(=O)N(Cc3ccccc3)C(=O)[C@@H]21	none (no result: HIF act, Calb FLC)
CC(=O)n1c2ccccc2c2nc3ccccc3nc21	none
Nc1nc2c(ncn2[C@@H]2O[C@H](CNCC3=Cc4cc(O)ccc4OC3)[C@@H](O)[C@H]2O)c(=O)[nH]1	none (no result: HIF act, proCasp3 act, Calb FLC, proCasp7 act, GAA850 FXN act)
c1ccc(CNc2nc(-c3ccccc3)nc3ccccc23)cc1	none
O=C(CCNS(=O)(=O)c1cccc2nsnc12)N1CC(=O)N(CCc2ccccc2)C(=O)C1	proCasp3 act 24 | procasp7 triplic inactive | proCasp3 confirm inactive
Cc1ccc(-c2noc(C3CCCN(C(=O)c4ccccc4Br)C3)n2)o1 (stereo not drawn)	none
CCn1c(SC(C)C(=O)NCC2CCCO2)nc2ccccc21 (stereo not drawn)	proCasp3 act 39 (no result: HIF act, Calb FLC) | procasp7 triplic inactive | proCasp3 confirm inactive
CCOC(=O)c1cc(-c2ccc(/C=N\n3cnnc3)o2)ccc1Cl	proCasp3 act 29 | procasp7 triplic inactive | proCasp3 confirm inactive
CCOc1ccccc1NC(=O)COc1coc(CN2CCc3ccccc3C2)cc1=O	proCasp3 act 22 | procasp7 triplic inactive | proCasp3 confirm inactive
N#CC(CCc1ccccc1[N+](=O)[O-])(CCc1ccccc1[N+](=O)[O-])C(N)=O	none (no result: HIF act, proCasp3 act, Calb FLC, proCasp7 act)
CN1CCN(C(=S)c2cn(Cc3cccc(F)c3)c3ccccc23)CC1	none
CCCCn1nc(C(=O)N(C)C2CCCCC2)c2ccccc2c1=O	proCasp3 act 22 (no result: HIF act, Calb FLC) | procasp7 triplic inactive | proCasp3 confirm inactive
Cn1ccnc1/C(=N\NC(=O)c1ccccc1)c1cccc([N+](=O)[O-])c1	Calb FLC inconclusive
Cc1cccc(-c2n[nH]c(=S)n2-c2ccccc2)c1[N+](=O)[O-]	none
O=C1OCCN1C(=O)[C@H]1[C@H](c2ccc(Cl)cc2)C(c2cccc(Cl)c2)=NN1c1ccccc1	proCasp3 act 23 (not shown: Neddyl block) | procasp7 triplic inactive | proCasp3 confirm inactive
CCNC(=O)CN1c2cccc3cccc(c23)S1(=O)=O	none
COc1ccc2oc(C(=O)OCC(=O)Nc3cc(S(=O)(=O)N4CCOCC4)ccc3OC)c(C)c2c1	proCasp3 act 22 | procasp7 triplic inactive | proCasp3 confirm inactive
O=C(CN1C(=O)c2cccc([N+](=O)[O-])c2C1=O)N1CCc2ccccc2C1	none (no result: HIF act, proCasp3 act, Calb FLC, proCasp7 act)
Cc1ccc(NC(=O)CSc2nnc(-c3cccnc3)o2)c(C)c1	proCasp3 act 23 | procasp7 triplic inactive | proCasp3 confirm inactive
Cc1ccc(OCc2cc(C(=O)N(C)Cc3cnn(-c4ccccc4C)c3)no2)cn1	proCasp3 act 23 | procasp7 triplic inactive | proCasp3 confirm inactive
Cc1cccc(C2=NN(c3ccccc3)[C@H](CO)[C@H]2c2ccc(F)cc2)c1	proCasp3 act 25 (not shown: HIF act, Neddyl block, Calb FLC) | procasp7 triplic inactive | proCasp3 confirm inactive
C[C@@H](CO)NC(=O)[C@H]1O[C@@H](n2cnc3c(N)ncnc32)[C@H](O)[C@@H]1O	none (no result: HIF act, proCasp3 act, Calb FLC, proCasp7 act, GAA850 FXN act)
